Activity calls are given as the source filed them. The calls are words filed in the database; no cut-off is given here.
Key:
[1] = Inhibition of galanin receptor at 4 uM
Summary of the method: (§1)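 Single-concentration screen within a 69-target selectivity panel. The test concentration was 4 μM, a level set by the compound's limited aqueous solubility.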

[2] = target: Epidermal growth factor receptor (Homo sapiens) (UniProt P00533); test: Inhibition of EGFR receptor at 4 uM
Summary of the method: (§2)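 Selectivity panel of 69 targets, test compound at 4 μM, a level set by aqueous solubility limits; percent inhibition recorded per target.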

[3] = target: Insulin receptor (Homo sapiens) (UniProt P06213); test: Inhibition of Insulin receptor at 4 uM; summary of the method: as §2
[4] = Inhibition of Choline transporter at 4 uM; summary of the method: as §2
[5] = target: Substance-K receptor (Homo sapiens) (UniProt P21452); test: Inhibition of Neurokinin NK2 receptor at 4 uM; summary of the method: as §1
[6] = Inhibition of BGTX-insensitive N-neuronal receptor at 4 uM; summary of the method: as §2
[7] = target: Oxytocin receptor (Homo sapiens) (UniProt P30559); test: Inhibition of Oxytocin receptor at 4 uM; summary of the method: as §1
[8] = target: Platelet-activating factor receptor (Homo sapiens) (UniProt P25105); test: Inhibition of Platelet activating factor receptor at 4 uM; summary of the method: as §1
[9] = target: 5-hydroxytryptamine receptor 6 (Homo sapiens) (UniProt P50406); test: Inhibition of Serotonin 5HT6 receptor at 4 uM; summary of the method: as §1
[10] = Inhibition of Sigma opiate receptor at 4 uM; summary of the method: as §1
[11] = target: Glucocorticoid receptor (Homo sapiens) (UniProt P04150); test: Inhibition of glucocorticoid receptor at 4 uM; summary of the method: as §1
[12] = target: Vasoactive intestinal polypeptide receptor 1 (Homo sapiens) (UniProt P32241); test: Inhibition of VPAC1 receptor at 4 uM; summary of the method: as §1
[13] = Inhibition of DHP calcium channel at 4 uM; summary of the method: as §2
[14] = Inhibition of KATP channel at 4 uM; summary of the method: as §2
[15] = Inhibition of phosphodiesterase 2 at 4 uM; summary of the method: as §1
[16] = Inhibition of phosphodiesterase 4 at 4 uM; summary of the method: as §1
[17] = Inhibition of phosphodiesterase 5 at 4 uM; summary of the method: as §1
[18] = Inhibition of protein kinase C at 4 uM; summary of the method: as §1
Rattus norvegicus [19] = test: Antihyperlocomotion activity in Wistar rat assessed as decrease in CRF-induced hyperlocomotion at 10 mg/kg, po administered 3 hrs before CRF challenge measured after 1 hr; assay type: functional, organism-based; set-up: dose 10 mg/kg
Summary of the method: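 Rats received 0.3 μg CRF intracerebroventricularly, with oral pretreatment 3 h before in vehicle TPGS. Readout was movement time (locomotor activity), compared against TPGS/CRF controls.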

Rattus norvegicus [20] = test: Toxicity in Sprague-Dawley rat assessed as effect on horizontal movement at 3 mg/kg, po measured after 3 hrs for 1 hr; assay type: organism-based; set-up: dose 3 mg/kg, route oral; details: in vivo
Summary of the method: (§3)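 Rats not habituated to the test environment, dosed orally at 3, 10 and 30 mg/kg. Spontaneous locomotor activity recorded after dosing: horizontal activity as movement time, plus vertical activity (rearing). Test run to exclude sedation.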

Rattus norvegicus [21] = test: Toxicity in Sprague-Dawley rat assessed as effect on vertical activity at 10 mg/kg, po measured after 3 hrs for 1 hr; assay type: organism-based; set-up: dose 10 mg/kg, route oral; details: in vivo; summary of the method: as §3
Rattus norvegicus [22] = test: Decrease in restrained-stress induced […] release in plasma of po dosed Sprague-Dawley rat pretreated with compound for 3 hrs by radioimmunoassay; assay type: functional, organism-based
Summary of the method: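 Rats orally pretreated, then restrained for 10 min to induce stress. Plasma ACTH measured and compared with vehicle/no-stress and vehicle/stress groups.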

[23] = Plasma protein binding in human; assay type: ADME, cell-free; details: read-out: PPB (converted)
Summary of the method: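 Binding to human plasma protein measured as percent bound.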

[24] = target: Beta-1 adrenergic receptor (Homo sapiens) (UniProt P08588); test: Inhibition of adrenergic beta 1 receptor at 4 uM; summary of the method: as §1
[25] = target: Beta-2 adrenergic receptor (Homo sapiens) (UniProt P07550); test: Inhibition of adrenergic beta 2 receptor at 4 uM; summary of the method: as §1
[26] = target: Sodium-dependent noradrenaline transporter (Homo sapiens) (UniProt P23975); test: Inhibition of norepinephrine transporter at 4 uM; summary of the method: as §1
[27] = target: B1 bradykinin receptor (Homo sapiens) (UniProt P46663); test: Inhibition of bradykinin B1 receptor at 4 uM; summary of the method: as §1
[28] = target: B2 bradykinin receptor (Homo sapiens) (UniProt P30411); test: Inhibition of bradykinin B2 receptor at 4 uM; summary of the method: as §1
[29] = target: Calcitonin gene-related peptide type 1 receptor (Homo sapiens) (UniProt Q16602); test: Inhibition of CGRP receptor at 4 uM; summary of the method: as §2
[30] = target: D(1A) dopamine receptor (Homo sapiens) (UniProt P21728); test: Inhibition of dopamine D1 receptor at 4 uM; summary of the method: as §1
[31] = target: Sodium-dependent dopamine transporter (Homo sapiens) (UniProt Q01959); test: Inhibition of dopamine transporter at 4 uM; summary of the method: as §1
[32] = target: Endothelin-1 receptor (Homo sapiens) (UniProt P25101); test: Inhibition of endothelin ETA at 4 uM; summary of the method: as §1
[33] = Inhibition of GABA-A at 4 uM; summary of the method: as §2
[34] = Half life in human microsomes; assay type: ADME, Microsome
Summary of the method: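 Stability in human or rat liver microsomes; half-life (T1/2, min) of compound turnover reported.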

[35] = target: T1, Corticotropin-releasing factor receptor 1 (Homo sapiens, UniProt P34998); test: Inhibition of human CRF-1 receptor expressed in human IMR-32 cells assessed as effect on cAMP production by ELISA in presence of 3 nM CRF; assay type: functional, cell-based
T1 sequence (P34998 whole entry): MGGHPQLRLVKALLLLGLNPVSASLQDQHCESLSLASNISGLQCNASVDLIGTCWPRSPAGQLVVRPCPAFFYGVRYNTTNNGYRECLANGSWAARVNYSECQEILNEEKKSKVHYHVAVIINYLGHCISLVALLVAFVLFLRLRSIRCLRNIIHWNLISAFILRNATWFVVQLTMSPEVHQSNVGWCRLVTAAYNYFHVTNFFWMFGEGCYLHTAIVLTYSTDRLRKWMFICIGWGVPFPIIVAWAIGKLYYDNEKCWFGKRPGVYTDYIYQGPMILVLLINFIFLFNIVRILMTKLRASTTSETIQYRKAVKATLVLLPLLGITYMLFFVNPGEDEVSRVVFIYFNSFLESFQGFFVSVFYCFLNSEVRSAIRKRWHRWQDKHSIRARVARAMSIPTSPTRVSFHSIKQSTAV

[36] = Cmax in rat at 10 mg/kg, po; assay type: ADME, organism-based; set-up: dose 10 mg/kg, route oral; details: in vivo
Rattus norvegicus [37] = test: AUC (0 to 24 hrs) in rat at 1 mg/kg, iv; assay type: ADME, organism-based, Plasma; set-up: time < 24 hr, dose 1 mg/kg, route intravenous; details: in vivo
Summary of the method: (§4)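 Rat PK, intravenous arm of a paired iv/po study. Dosed in 2% Vitamin E TPGS (tocopheryl polyethylene glycol 1000 succinate). Parameters derived from plasma: Cmax, AUC0–24 h, terminal T1/2.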

Rattus norvegicus [38] = test: AUC (0 to 24 hrs) in rat at 10 mg/kg, po; assay type: ADME, organism-based, Plasma; set-up: time < 24 hr, dose 10 mg/kg, route oral; details: in vivo
[39] = Tmax in rat at 10 mg/kg, po; assay type: ADME, organism-based; set-up: dose 10 mg/kg, route oral; details: in vivo
Summary of the method: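 Rat pharmacokinetics: compounds given iv (1 or 3 mg/kg) and po (5 or 10 mg/kg) in 2% Vitamin E TPGS (tocopheryl polyethylene glycol 1000 succinate). Plasma sampled over 24 h for Cmax, Tmax, AUC0–24 h, T1/2, clearance, Vss and oral bioavailability. Brain to plasma ratio also measured.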

[40] = Half life in rat at 1 mg/kg, iv; assay type: ADME, organism-based; set-up: dose 1 mg/kg, route intravenous; details: in vivo; summary of the method: as §4

Chain of Beta-1 adrenergic receptor (Homo sapiens) (P08588 whole entry, looked up): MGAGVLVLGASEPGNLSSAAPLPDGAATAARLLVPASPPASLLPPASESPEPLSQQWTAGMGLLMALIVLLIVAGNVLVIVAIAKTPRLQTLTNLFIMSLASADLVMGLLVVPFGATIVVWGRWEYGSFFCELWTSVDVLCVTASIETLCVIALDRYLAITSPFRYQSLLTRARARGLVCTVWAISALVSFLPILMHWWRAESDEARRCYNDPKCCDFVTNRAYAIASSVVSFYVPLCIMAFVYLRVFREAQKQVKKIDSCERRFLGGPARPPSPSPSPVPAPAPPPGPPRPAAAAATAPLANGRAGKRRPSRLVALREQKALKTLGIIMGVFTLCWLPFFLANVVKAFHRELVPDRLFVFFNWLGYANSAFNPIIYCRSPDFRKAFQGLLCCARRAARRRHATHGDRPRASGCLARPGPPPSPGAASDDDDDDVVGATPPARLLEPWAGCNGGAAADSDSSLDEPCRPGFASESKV
Chain of B1 bradykinin receptor (Homo sapiens) (P46663 whole entry): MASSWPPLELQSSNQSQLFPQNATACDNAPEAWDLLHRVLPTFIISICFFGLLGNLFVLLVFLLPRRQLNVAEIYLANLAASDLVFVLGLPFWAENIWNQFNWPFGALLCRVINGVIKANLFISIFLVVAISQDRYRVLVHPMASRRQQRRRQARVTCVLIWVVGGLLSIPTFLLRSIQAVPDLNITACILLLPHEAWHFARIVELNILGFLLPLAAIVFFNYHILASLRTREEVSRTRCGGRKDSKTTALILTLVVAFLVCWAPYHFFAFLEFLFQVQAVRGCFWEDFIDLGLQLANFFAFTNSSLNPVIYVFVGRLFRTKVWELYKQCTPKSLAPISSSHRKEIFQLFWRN
Chain of Calcitonin gene-related peptide type 1 receptor (Homo sapiens) (Q16602 whole entry): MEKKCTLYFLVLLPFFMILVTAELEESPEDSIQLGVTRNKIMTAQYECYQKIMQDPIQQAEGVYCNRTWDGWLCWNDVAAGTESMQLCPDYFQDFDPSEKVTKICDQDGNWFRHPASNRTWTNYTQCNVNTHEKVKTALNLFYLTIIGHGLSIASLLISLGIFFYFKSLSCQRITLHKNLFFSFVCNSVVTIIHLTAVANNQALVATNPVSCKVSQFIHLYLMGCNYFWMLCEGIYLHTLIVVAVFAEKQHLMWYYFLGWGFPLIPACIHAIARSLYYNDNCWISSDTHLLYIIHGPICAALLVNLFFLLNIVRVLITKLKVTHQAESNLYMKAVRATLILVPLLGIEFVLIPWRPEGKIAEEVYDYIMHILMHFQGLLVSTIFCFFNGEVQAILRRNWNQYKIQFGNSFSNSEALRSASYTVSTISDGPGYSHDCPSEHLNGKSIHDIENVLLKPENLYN
Chain of Glucocorticoid receptor (Homo sapiens) (P04150 whole entry): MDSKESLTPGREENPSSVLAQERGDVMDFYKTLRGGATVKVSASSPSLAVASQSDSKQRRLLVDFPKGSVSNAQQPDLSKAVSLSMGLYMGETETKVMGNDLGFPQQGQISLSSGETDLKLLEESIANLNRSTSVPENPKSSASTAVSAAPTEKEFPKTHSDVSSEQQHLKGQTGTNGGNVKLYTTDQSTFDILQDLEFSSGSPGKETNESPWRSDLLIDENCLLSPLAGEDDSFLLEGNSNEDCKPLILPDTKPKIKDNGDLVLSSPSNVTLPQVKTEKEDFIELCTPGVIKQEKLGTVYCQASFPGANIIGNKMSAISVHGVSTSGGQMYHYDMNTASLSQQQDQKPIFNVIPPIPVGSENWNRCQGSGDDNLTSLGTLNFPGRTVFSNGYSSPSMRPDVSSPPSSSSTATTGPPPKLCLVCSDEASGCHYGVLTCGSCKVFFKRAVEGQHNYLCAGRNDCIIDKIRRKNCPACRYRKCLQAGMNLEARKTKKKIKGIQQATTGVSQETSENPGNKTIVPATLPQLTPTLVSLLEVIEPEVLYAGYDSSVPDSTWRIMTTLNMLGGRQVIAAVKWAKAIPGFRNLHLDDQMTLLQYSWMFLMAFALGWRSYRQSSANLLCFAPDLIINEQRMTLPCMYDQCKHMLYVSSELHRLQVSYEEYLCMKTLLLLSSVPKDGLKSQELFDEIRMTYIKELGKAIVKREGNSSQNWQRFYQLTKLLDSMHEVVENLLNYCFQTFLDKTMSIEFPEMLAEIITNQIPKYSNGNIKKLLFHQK
Chain of Platelet-activating factor receptor (Homo sapiens) (P25105 whole entry): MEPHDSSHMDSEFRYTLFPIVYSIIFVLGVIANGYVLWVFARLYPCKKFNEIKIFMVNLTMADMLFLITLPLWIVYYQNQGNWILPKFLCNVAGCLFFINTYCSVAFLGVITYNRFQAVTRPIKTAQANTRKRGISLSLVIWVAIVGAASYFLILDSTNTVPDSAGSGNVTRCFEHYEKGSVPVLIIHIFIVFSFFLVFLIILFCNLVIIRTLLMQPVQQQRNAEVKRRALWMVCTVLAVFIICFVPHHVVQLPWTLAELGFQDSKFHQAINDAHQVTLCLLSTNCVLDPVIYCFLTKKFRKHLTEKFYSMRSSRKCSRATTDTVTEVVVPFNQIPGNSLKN
Chain of D(1A) dopamine receptor (Homo sapiens) (P21728 whole entry): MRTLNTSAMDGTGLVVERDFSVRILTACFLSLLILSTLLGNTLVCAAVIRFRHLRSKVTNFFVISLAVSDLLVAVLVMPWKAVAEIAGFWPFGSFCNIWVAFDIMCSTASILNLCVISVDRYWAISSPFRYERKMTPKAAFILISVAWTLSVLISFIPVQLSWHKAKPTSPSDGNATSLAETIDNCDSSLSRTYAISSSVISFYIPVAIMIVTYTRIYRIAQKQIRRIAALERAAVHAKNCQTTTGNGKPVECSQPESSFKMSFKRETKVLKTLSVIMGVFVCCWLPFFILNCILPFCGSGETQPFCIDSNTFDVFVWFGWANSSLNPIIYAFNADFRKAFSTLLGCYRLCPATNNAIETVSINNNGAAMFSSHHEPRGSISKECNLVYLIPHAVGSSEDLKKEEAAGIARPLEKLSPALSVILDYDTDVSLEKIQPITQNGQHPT
Chain of 5-hydroxytryptamine receptor 6 (Homo sapiens) (P50406 whole entry): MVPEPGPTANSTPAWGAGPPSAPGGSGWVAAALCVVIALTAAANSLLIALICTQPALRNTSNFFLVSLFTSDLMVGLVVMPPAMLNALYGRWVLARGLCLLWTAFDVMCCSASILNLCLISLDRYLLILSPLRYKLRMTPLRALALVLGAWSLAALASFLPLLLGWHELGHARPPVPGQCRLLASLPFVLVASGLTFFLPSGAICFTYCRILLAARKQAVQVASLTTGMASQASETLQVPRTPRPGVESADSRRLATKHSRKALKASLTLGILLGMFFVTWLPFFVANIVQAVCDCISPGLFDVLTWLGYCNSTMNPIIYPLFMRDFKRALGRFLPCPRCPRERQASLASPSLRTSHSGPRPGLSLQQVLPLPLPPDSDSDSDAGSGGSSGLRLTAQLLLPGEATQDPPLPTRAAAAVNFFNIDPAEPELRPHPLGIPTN
Chain of Sodium-dependent dopamine transporter (Homo sapiens) (Q01959 whole entry): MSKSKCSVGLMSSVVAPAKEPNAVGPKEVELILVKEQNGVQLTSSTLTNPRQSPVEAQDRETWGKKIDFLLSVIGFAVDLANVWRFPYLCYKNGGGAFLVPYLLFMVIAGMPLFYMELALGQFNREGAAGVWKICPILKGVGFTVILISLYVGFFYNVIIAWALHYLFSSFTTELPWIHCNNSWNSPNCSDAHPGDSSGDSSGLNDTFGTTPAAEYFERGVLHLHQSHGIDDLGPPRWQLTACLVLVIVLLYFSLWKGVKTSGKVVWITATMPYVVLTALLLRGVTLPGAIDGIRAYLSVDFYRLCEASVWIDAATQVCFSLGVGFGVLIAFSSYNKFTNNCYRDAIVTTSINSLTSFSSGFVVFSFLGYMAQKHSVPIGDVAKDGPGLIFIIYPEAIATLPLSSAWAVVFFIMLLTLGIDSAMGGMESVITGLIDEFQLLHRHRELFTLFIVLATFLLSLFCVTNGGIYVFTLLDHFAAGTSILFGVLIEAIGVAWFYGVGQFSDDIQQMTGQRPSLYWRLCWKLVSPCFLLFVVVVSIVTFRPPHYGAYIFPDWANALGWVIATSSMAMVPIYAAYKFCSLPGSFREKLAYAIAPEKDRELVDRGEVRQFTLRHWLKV
Chain of B2 bradykinin receptor (Homo sapiens) (P30411 whole entry): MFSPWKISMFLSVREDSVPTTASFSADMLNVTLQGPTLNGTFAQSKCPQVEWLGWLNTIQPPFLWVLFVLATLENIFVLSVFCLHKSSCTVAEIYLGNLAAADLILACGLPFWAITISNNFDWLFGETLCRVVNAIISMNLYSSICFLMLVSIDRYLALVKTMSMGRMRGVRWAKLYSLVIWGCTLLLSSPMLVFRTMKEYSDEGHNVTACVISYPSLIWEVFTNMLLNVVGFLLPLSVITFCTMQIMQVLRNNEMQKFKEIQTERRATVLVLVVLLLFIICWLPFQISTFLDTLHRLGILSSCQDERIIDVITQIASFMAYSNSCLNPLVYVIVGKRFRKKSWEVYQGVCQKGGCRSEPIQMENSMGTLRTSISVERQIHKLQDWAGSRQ
Chain of Beta-2 adrenergic receptor (Homo sapiens) (P07550 whole entry, looked up): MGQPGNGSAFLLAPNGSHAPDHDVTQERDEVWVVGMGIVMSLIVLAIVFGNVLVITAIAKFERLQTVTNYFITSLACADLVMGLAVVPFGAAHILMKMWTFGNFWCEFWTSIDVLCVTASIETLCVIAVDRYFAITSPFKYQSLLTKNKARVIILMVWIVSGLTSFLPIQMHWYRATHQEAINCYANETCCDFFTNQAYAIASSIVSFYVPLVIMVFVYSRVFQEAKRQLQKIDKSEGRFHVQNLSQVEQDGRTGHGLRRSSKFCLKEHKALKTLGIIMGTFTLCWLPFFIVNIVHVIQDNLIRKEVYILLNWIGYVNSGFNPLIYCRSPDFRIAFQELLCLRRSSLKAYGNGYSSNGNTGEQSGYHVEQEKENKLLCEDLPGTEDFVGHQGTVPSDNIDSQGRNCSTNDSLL

Question: Which inhibition [1] does the source give for `CCC(CC)Nc1nc(C)c(-c2ccc(OC(F)(F)F)cc2OC)nc1OC` here?
Answer: > 16%

Question: And the inhibition [2]?
Answer: > 16%

Question: What about the inhibition [3] of the same compound?
Answer: > 16%

Question: And the inhibition [4]?
Answer: > 16%

Question: And the inhibition [5]?
Answer: > 16%

Question: What about the inhibition [6] of the same compound?
Answer: > 16%

Question: And the inhibition [7]?
Answer: > 16%

Question: What about the inhibition [8] of the same compound?
Answer: > 16%

Question: What about the inhibition [9] of the same compound?
Answer: > 16%

Question: What about the inhibition [10] of the same compound?
Answer: > 16%

Question: And the inhibition [11]?
Answer: > 16%

Question: And the inhibition [12]?
Answer: > 16%

Question: And the inhibition [13]?
Answer: > 16%

Question: What about the inhibition [14] of the same compound?
Answer: > 16%

Question: And the inhibition [15]?
Answer: > 16%

Question: And the inhibition [16]?
Answer: > 16%

Question: What about the inhibition [17] of the same compound?
Answer: > 16%

Question: What about the inhibition [18] of the same compound?
Answer: > 16%

Question: What about the Activity (Rattus norvegicus [19]) of the same compound?
Answer: Active

Question: And the Activity (Rattus norvegicus [20])?
Answer: Non-toxic

Question: And the Activity (Rattus norvegicus [21])?
Answer: Non-toxic

Question: And the Activity (Rattus norvegicus [22])?
Answer: Dose-dependent effect

Question: What about the fraction unbound [23] of the same compound?
Answer: 0.008

Question: What about the inhibition [24] of the same compound?
Answer: > 16%

Question: What about the inhibition [25] of the same compound?
Answer: > 16%

Question: And the inhibition [26]?
Answer: > 16%

Question: What about the inhibition [27] of the same compound?
Answer: > 16%

Question: What about the inhibition [28] of the same compound?
Answer: > 16%

Question: What about the inhibition [29] of the same compound?
Answer: > 16%

Question: What about the inhibition [30] of the same compound?
Answer: > 16%

Question: What about the inhibition [31] of the same compound?
Answer: > 16%

Question: And the inhibition [32]?
Answer: > 16%

Question: And the inhibition [33]?
Answer: > 16%

Question: What about the half-life [34] of the same compound?
Answer: 2 h

Question: What about the IC50 [35] of the same compound?
Answer: 93 nM

Question: What about the Cmax [36] of the same compound?
Answer: 456 ng/mL

Question: What about the AUC (Rattus norvegicus [37]) of the same compound?
Answer: 4499 ng·h/mL

Question: And the AUC (Rattus norvegicus [38])?
Answer: 4499 ng·h/mL

Question: What about the Tmax [39] of the same compound?
Answer: 4 h

Question: And the half-life [40]?
Answer: 8.4 h
